# What was measured:
# Assay type in all cases: functional
# [1] = test system: Staphylococcus aureus; assay: Antibacterial activity against erythromycin-susceptible Staphylococcus aureus ATCC 25923 by broth microdilution method
# How it was run: (§1)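 MICs were determined in vitro by broth microdilution following the NCCL-recommended method. Azithromycin and clarithromycin were run alongside as reference antibiotics on the same strain panel.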
# [2] = test system: Streptococcus pyogenes; assay: Antibacterial activity against erythromycin-resistant Streptococcus pyogenes R1 clinical isolate by broth microdilution method
# [3] = test system: Streptococcus pneumoniae; assay: Antibacterial activity against erythromycin-resistant Streptococcus pneumoniae A22072 expressing mefA gene by broth microdilution method
# How it was run: (§2)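 Broth microdilution per NCCL recommendation, read as minimal inhibitory concentration, run alongside azithromycin and clarithromycin references. Strains: S. pneumoniae B1 (erythromycin-resistant, ermB), A22072 (erythromycin-resistant, mefA), AB11 (erythromycin-resistant, erm and mef); S. aureus ATCC29213 ([…]); S. epidermidis clinical isolate (penicillin-resistant, not characterized).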
# [4] = test system: Streptococcus pyogenes; assay: Antibacterial activity against erythromycin-susceptible Streptococcus pyogenes clinical isolate by broth microdilution method; how it was run: as §1
# [5] = test system: Escherichia coli; assay: Antibacterial activity against penicillin-susceptible Escherichia coli ATCC 25922 by broth microdilution method; how it was run: as §1
# [6] = test system: Streptococcus pneumoniae; assay: Antibacterial activity against erythromycin-resistant Streptococcus pneumoniae B1 expressing ermB gene by broth microdilution method; how it was run: as §2
# [7] = test system: Bacillus subtilis; assay: Antibacterial activity against erythromycin/penicillin-susceptible Bacillus subtilis ATCC 9372 by broth microdilution method; how it was run: as §1
# [8] = test system: Staphylococcus aureus; assay: Antibacterial activity against […] Staphylococcus aureus ATCC 29213 by broth microdilution method; how it was run: as §2
# [9] = test system: Pseudomonas aeruginosa; assay: Antibacterial activity against penicillin-susceptible Pseudomonas aeruginosa ATCC 27853 by broth microdilution method; how it was run: as §1
# [10] = test system: Streptococcus pneumoniae; assay: Antibacterial activity against erythromycin-resistant Streptococcus pneumoniae AB11 expressing ermB/mefA genes by broth microdilution method; how it was run: as §2
# [11] = test system: Staphylococcus epidermidis; assay: Antibacterial activity against penicillin-resistant Staphylococcus epidermidis clinical isolate by broth microdilution method; how it was run: as §2
SMILES,MIC [1] [µg/mL],MIC [2] [µg/mL],MIC [3] [µg/mL],MIC [4] [µg/mL],MIC [5] [µg/mL],MIC [6] [µg/mL],MIC [7] [µg/mL],MIC [8] [µg/mL],MIC [9] [µg/mL],MIC [10] [µg/mL],MIC [11] [µg/mL]
CC[C@H]1OC(=O)[C@H](C)[C@@H](O)[C@H](C)[C@@H](O[C@@H]2O[C@H](C)C[C@H](N(C)C)[C@H]2OC(=O)Nc2cccc(Cl)c2)[C@](C)(O)C[C@@H](C)CN(C)[C@H](C)[C@H]2OC(=O)O[C@@]21C,16,64,8,1,32,64,8,128,64,32,32
CC[C@H]1OC(=O)[C@H](C)[C@@H](O)[C@H](C)[C@@H](O[C@@H]2O[C@H](C)C[C@H](N(C)C)[C@H]2OC(=O)Nc2ccccc2C)[C@](C)(O)C[C@@H](C)CN(C)[C@H](C)[C@H]2OC(=O)O[C@@]21C,4,64,2,0.5,64,64,4,32,64,4,16
CC[C@H]1OC(=O)[C@H](C)[C@@H](OC(=O)n2ccnc2)[C@H](C)[C@@H](O[C@@H]2O[C@H](C)C[C@H](N(C)C)[C@H]2OC(C)=O)[C@](C)(O)C[C@@H](C)CN(C)[C@H](C)[C@H]2OC(=O)O[C@@]21C,128,56,16,8,32,256,128,128,128,256,128
CC[C@H]1OC(=O)[C@H](C)[C@@H](O)[C@H](C)[C@@H](O[C@@H]2O[C@H](C)C[C@H](N(C)C)[C@H]2OC(=O)Nc2ccc(F)cc2)[C@](C)(O)C[C@@H](C)CN(C)[C@H](C)[C@H]2OC(=O)O[C@@]21C,16,64,4,1,128,64,64,128,128,8,64
CC[C@H]1OC(=O)[C@H](C)[C@@H](OC(=O)Nc2ccccc2C)[C@H](C)[C@@H](O[C@@H]2O[C@H](C)C[C@H](N(C)C)[C@H]2OC(C)=O)[C@](C)(O)C[C@@H](C)CN(C)[C@H](C)[C@H]2OC(=O)O[C@@]21C,16,256,8,1,64,256,8,64,64,16,128
CC[C@H]1OC(=O)[C@H](C)[C@@H](O)[C@H](C)[C@@H](O[C@@H]2O[C@H](C)C[C@H](N(C)C)[C@H]2OC(=O)Nc2cccc(C)c2)[C@](C)(O)C[C@@H](C)CN(C)[C@H](C)[C@H]2OC(=O)O[C@@]21C,32,64,128,1,64,128,32,128,128,64,32
CCCCc1ccc(NC(=O)O[C@H]2[C@H](O[C@@H]3[C@@H](C)[C@H](O)[C@@H](C)C(=O)O[C@H](CC)[C@@]4(C)OC(=O)O[C@@H]4[C@@H](C)N(C)C[C@H](C)C[C@@]3(C)O)O[C@H](C)C[C@@H]2N(C)C)cc1,32,64,64,8,128,256,128,128,128,32,64
CC[C@H]1OC(=O)[C@H](C)[C@@H](O)[C@H](C)[C@@H](O[C@@H]2O[C@H](C)C[C@H](N(C)C)[C@H]2OC(=O)Nc2cccc(OC)c2)[C@](C)(O)C[C@@H](C)CN(C)[C@H](C)[C@H]2OC(=O)O[C@@]21C,32,128,16,2,64,128,128,128,64,32,64
CC[C@H]1OC(=O)[C@H](C)[C@@H](OC(=O)N(C)c2ccccc2)[C@H](C)[C@@H](O[C@@H]2O[C@H](C)C[C@H](N(C)C)[C@H]2OC(C)=O)[C@](C)(O)C[C@@H](C)CN(C)[C@H](C)[C@H]2OC(=O)O[C@@]21C,,,,,,,,,,,128
CC[C@H]1OC(=O)[C@H](C)[C@@H](O)[C@H](C)[C@@H](O[C@@H]2O[C@H](C)C[C@H](N(C)C)[C@H]2OC(=O)Nc2ccccc2)[C@](C)(O)C[C@@H](C)CN(C)[C@H](C)[C@H]2OC(=O)O[C@@]21C,32,128,8,0.5,64,128,32,128,32,8,32
CC[C@H]1OC(=O)[C@H](C)[C@@H](OC(=O)Nc2ccccc2F)[C@H](C)[C@@H](O[C@@H]2O[C@H](C)C[C@H](N(C)C)[C@H]2OC(C)=O)[C@](C)(O)C[C@@H](C)CN(C)[C@H](C)[C@H]2OC(=O)O[C@@]21C,32,128,8,4,64,128,32,64,128,32,64
CC[C@H]1OC(=O)[C@H](C)[C@@H](O)[C@H](C)[C@@H](O[C@@H]2O[C@H](C)C[C@H](N(C)C)[C@H]2OC(=O)Nc2cccc(F)c2)[C@](C)(O)C[C@@H](C)CN(C)[C@H](C)[C@H]2OC(=O)O[C@@]21C,32,128,8,1,128,256,128,128,128,16,64
CCCCCCNC(=O)O[C@@H]1[C@@H](C)N(C)C[C@H](C)C[C@@](C)(O)[C@H](O[C@@H]2O[C@H](C)C[C@H](N(C)C)[C@H]2O)[C@@H](C)[C@H](OC(=O)Nc2ccccc2)[C@@H](C)C(=O)O[C@H](CC)[C@@]1(C)O,16,,,1,64,,4,,64,,
CC[C@H]1OC(=O)[C@H](C)[C@@H](OC(=O)Nc2ccccc2)[C@H](C)[C@@H](O[C@@H]2O[C@H](C)C[C@H](N(C)C)[C@H]2OC(C)=O)[C@](C)(O)C[C@@H](C)CN(C)[C@H](C)[C@H]2OC(=O)O[C@@]21C,32,128,4,0.25,32,128,32,128,64,64,16
